Results: ChEMBL document CHEMBL2417369, “Synthesis and evaluation of heteroaryl substituted diazaspirocycles as scaffolds to probe the ATP-binding site of protein kinases” (Bioorg Med Chem, 2013)

Assays:
[1] = target: T1, Aurora kinase C (Homo sapiens) (UniProt Q9UQB9); assay: Inhibition of AURC (unknown origin) at 30 uM by microfluidic mobility shift assay relative to control
T1 sequence (whole entry): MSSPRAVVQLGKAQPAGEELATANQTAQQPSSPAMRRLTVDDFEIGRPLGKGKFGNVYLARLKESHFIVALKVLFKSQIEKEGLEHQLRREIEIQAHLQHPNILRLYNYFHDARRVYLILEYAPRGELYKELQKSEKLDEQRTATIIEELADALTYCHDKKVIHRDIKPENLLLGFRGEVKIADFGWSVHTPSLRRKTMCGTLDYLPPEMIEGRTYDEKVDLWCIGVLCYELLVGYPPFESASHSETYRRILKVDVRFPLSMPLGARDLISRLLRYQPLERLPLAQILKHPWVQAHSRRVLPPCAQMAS
Method in brief: (§1)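 Single-point screen at 30 µM test compound across a 24-kinase panel in a microfluidic assay format. ATP was set near each enzyme's Km,[ATP]. […] The pan-AGC inhibitor H-89 served as an internal control on every assay plate.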

[2] = target: Cyclin-dependent kinase 2 (Homo sapiens) (UniProt P24941); assay: Inhibition of CDK2 (unknown origin) at 30 uM by microfluidic mobility shift assay relative to control; method in brief: as §1
[3] = target: Fibroblast growth factor receptor 1 (Homo sapiens) (UniProt P11362); assay: Inhibition of FGFR1 (unknown origin) at 30 uM by microfluidic mobility shift assay relative to control; method in brief: as §1
[4] = target: Serine/threonine-protein kinase pim-1 (Homo sapiens) (UniProt P11309); assay: Inhibition of PIM1 (unknown origin) at 30 uM by microfluidic mobility shift assay relative to control; method in brief: as §1
[5] = target: T2, Serine/threonine-protein kinase BRSK1 (Homo sapiens) (UniProt Q8TDC3); assay: Inhibition of BRSK1 (unknown origin) at 30 uM by microfluidic mobility shift assay relative to control; method in brief: as §1
T2 sequence (whole entry): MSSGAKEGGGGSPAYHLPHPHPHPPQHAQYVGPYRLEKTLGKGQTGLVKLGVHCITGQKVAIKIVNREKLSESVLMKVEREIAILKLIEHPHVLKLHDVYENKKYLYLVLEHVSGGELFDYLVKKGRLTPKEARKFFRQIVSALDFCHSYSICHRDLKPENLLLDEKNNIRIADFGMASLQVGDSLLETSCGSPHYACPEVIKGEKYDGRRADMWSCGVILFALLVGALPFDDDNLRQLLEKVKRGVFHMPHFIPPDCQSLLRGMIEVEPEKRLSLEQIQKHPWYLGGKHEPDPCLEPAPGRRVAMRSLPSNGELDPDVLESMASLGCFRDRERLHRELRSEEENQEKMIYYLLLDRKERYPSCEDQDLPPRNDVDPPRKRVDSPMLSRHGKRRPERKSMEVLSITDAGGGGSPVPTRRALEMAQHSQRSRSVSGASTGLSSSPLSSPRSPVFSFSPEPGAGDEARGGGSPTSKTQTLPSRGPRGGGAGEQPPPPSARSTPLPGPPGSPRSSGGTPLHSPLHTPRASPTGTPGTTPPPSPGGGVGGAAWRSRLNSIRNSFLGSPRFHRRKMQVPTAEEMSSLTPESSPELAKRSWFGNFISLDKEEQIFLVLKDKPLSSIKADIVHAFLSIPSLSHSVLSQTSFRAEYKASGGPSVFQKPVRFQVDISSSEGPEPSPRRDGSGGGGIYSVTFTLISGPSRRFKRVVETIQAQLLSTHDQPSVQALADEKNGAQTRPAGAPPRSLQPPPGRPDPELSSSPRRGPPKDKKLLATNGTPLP

[6] = target: Tyrosine-protein kinase BTK (Homo sapiens) (UniProt Q06187); assay: Inhibition of BTK (unknown origin) at 30 uM by microfluidic mobility shift assay relative to control; method in brief: as §1
[7] = target: Fibroblast growth factor receptor 2 (Homo sapiens) (UniProt P21802); assay: Inhibition of FGFR2 (unknown origin) at 30 uM by microfluidic mobility shift assay relative to control; method in brief: as §1
[8] = target: Protein kinase C alpha type (Homo sapiens) (UniProt P17252); assay: Inhibition of PKCalpha (unknown origin) at 30 uM by microfluidic mobility shift assay relative to control; method in brief: as §1
[9] = tested on: T3, Receptor-type tyrosine-protein kinase FLT3 (Homo sapiens), P36888 [D835Y]; assay: Inhibition of FLT3 D835Y mutant (unknown origin) at 30 uM by microfluidic mobility shift assay relative to control; method in brief: as §1
T3 sequence (whole entry): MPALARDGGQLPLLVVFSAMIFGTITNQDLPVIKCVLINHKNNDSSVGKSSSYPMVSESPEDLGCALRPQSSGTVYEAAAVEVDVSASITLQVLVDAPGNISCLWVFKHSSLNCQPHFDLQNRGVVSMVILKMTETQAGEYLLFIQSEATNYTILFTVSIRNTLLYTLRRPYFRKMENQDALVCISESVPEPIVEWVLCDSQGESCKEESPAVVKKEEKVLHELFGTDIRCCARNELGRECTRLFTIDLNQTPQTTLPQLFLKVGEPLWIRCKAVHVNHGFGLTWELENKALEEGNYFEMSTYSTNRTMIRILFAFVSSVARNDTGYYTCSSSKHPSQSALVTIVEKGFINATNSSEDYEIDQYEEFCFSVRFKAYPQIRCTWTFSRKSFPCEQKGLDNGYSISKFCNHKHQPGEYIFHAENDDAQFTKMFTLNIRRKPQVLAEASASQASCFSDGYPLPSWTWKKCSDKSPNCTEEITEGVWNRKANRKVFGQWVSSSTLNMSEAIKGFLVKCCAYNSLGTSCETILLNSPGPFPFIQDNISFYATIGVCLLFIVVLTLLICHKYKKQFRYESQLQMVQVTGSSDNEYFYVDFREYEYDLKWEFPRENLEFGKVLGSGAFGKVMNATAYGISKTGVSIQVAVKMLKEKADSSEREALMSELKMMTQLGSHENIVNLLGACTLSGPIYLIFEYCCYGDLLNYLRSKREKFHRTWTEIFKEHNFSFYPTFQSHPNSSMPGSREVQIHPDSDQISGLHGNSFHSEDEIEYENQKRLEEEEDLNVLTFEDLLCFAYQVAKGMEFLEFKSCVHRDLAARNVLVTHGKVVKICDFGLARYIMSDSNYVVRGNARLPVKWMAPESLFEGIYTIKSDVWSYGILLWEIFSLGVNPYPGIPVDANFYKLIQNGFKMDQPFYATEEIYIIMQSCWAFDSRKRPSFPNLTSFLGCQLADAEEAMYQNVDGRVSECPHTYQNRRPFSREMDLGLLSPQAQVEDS

Tyrosine-protein kinase BTK (Homo sapiens), sequence (Q06187 whole entry): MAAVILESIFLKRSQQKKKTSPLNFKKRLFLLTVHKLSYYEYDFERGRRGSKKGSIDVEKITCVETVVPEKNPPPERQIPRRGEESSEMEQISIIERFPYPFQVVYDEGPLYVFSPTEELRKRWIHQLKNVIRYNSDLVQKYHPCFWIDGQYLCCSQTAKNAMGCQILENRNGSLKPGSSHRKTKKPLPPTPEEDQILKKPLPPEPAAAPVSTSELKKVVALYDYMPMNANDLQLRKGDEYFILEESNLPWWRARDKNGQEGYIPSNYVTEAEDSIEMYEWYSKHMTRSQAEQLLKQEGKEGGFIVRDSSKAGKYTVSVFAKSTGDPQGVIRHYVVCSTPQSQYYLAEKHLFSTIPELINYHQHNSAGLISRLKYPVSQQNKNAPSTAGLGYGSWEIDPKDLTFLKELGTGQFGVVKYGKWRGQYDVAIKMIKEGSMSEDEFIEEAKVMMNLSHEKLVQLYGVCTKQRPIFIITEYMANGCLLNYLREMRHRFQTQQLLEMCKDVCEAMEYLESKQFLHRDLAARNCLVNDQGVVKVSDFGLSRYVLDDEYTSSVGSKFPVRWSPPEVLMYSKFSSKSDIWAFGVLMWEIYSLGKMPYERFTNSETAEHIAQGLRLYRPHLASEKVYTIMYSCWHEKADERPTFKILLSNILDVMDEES
Serine/threonine-protein kinase pim-1 (Homo sapiens), sequence (P11309 whole entry, looked up): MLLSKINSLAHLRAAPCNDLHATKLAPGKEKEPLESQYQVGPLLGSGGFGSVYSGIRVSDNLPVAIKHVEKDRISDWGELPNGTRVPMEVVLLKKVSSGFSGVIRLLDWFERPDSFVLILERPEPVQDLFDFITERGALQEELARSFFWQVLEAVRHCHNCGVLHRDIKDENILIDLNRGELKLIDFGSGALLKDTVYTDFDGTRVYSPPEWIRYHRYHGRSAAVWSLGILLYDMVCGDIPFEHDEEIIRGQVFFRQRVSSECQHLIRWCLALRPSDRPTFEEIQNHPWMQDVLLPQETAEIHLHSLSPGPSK
Fibroblast growth factor receptor 2 (Homo sapiens), sequence (P21802 22-821 limits assumed): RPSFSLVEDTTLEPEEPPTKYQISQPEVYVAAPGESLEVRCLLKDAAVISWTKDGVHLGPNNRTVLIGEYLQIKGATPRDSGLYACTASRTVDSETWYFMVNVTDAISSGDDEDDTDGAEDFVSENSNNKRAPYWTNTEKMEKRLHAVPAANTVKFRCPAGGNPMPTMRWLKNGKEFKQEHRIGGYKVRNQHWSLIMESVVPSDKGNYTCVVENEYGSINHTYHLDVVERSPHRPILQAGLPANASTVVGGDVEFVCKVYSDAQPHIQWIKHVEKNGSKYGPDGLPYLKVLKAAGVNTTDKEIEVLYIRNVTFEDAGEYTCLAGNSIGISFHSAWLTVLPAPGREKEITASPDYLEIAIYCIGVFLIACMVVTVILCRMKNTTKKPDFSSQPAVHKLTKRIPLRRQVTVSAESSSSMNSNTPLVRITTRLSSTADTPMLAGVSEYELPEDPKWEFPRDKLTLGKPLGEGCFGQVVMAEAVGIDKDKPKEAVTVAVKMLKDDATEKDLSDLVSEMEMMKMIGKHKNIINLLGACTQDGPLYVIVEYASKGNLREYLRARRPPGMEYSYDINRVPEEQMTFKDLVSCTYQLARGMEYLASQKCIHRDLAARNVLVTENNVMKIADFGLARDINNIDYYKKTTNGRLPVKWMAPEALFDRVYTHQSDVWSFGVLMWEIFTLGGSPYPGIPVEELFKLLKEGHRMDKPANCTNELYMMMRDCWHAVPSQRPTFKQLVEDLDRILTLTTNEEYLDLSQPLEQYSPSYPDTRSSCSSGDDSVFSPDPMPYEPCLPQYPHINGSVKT
Fibroblast growth factor receptor 1 (Homo sapiens), sequence (P11362 22-822 limits assumed): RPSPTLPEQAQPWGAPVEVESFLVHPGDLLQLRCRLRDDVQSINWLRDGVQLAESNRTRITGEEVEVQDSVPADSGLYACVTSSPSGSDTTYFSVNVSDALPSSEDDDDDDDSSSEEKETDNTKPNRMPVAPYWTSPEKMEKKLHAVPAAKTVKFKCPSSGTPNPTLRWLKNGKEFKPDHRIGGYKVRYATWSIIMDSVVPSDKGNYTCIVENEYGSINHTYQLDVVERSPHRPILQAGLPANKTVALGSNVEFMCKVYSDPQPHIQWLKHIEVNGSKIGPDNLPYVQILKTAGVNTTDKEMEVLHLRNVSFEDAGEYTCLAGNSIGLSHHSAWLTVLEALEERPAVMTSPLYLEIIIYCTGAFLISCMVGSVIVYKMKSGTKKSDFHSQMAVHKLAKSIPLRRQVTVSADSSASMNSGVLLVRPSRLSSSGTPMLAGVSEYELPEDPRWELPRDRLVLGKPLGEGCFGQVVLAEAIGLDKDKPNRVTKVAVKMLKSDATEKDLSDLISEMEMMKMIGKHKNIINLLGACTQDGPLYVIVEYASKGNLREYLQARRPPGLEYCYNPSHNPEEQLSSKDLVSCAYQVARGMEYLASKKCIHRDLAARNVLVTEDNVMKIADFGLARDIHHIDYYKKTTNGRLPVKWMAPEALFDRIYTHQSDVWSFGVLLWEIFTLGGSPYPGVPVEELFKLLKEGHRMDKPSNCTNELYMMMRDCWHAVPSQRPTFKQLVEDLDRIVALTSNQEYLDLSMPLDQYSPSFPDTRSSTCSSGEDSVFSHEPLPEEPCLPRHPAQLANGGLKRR

| Structure (SMILES) | inhibition [1] | inhibition [2] | inhibition [3] | inhibition [4] | inhibition [5] | inhibition [6] | inhibition [7] | inhibition [8] | inhibition [9] |
| --- | --- | --- | --- | --- | --- | --- | --- | --- | --- |
| c1ccc(C2CCNC3(CCN(c4ncnc5[nH]cnc45)CC3)C2)cc1 (racemic) | 54% | 19% | 27% | 7% | 13% | 0% | 15% | 59% | 45% |
| c1ccc(CC2CCC3(CCN(c4ncnc5[nH]cnc45)CC3)NC2)cc1 (racemic) | 61% | 15% | 42% | 11% | 10% | 0% | 20% | 35% | 56% |
| c1ccc(CC2CCNC3(CCN(c4ncnc5[nH]cnc45)CC3)C2)cc1 (racemic) | 46% | 21% | 44% | 8% | 16% | 11% | 18% | 78% | 22% |
